Rad51 HR inh – human RAD51 strand exchange inhibitors, primary screen, biochemical, fluorescence; DNA repair protein RAD51 homolog 1 (Homo sapiens), Q06609; hRad51 DNA strand exchange, fluorescence dequenching; inhibition, % at 10 µM; 200,000 tested, 0.085% active; AID 1385, 2008;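 active = inhibition above 40% at the single screening dose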;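 note: 0% = DMSO control wells and 100% = blanks with heterologous ssDNA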
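Read-out basis: percent inhibition relative to plate controls and blanks / Assay system: human Rad51 nucleoprotein filaments preassembled on unlabelled ssDNA / Timing: filaments 15 min 37 °C, then compound 30 min / Control set: per-plate controls and blanks / Technique: fluorescence dequenching at 485/520 nm / Compound: 10 µM final, single point / Also added: Fluorescein- and BHQ1-tagged 47-mer duplex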
CHT block – inhibitors of human choline transporter CHT; CHT-expressing cells, membrane potential dye, choline response; active compounds read low; High affinity choline transporter 1 (Homo sapiens), Q9GZV3; 310,000 tested, 0.86% active; B-score at 10 µM;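 active = B-score over 3 SD under the library average, and starting fluorescence ratio not unusually high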;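 note: choline stimulus applied at its EC90 after an EC20 pre-addition; B-score computed on integrated fluorescence ratio after choline addition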
Target sequence (Q9GZV3 whole entry, looked up): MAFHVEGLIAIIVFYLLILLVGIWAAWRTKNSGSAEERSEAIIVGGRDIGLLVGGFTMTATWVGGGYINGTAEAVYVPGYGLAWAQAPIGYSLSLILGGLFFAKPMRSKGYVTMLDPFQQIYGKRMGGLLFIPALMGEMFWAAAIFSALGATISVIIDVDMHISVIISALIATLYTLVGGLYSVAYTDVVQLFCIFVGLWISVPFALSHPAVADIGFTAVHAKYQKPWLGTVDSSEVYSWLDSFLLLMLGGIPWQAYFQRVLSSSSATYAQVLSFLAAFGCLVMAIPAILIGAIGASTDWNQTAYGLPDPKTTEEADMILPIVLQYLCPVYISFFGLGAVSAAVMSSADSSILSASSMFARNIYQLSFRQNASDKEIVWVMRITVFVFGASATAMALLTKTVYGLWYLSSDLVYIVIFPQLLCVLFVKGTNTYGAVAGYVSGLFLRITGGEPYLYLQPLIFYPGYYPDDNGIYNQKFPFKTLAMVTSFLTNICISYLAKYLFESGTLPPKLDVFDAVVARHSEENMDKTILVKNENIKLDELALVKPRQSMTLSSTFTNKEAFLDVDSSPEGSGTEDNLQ
Cl transport mod – KCC2 cotransporter modulators, thallium flux, primary screen, cell-based, HEK293 KCC2, FluoZin-2 fluorescence, MLSMR; Solute carrier family 12 member 5 (Homo sapiens), Q9H2X9; KCC2 cells, thallium flux FluoZin-2 fluorescence; B-score of Tl+ flux slope (higher = more flux/activation; lower = inhibition) at 10 µM; 190,000 tested, 2.2% active; AID 1456, 2008;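 active = thallium flux slope and its plate-corrected score both differing from the plate sample mean at a set confidence after two filtering rounds, in either direction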;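 note: slope of fluorescence scaled to starting intensity during 10 to 20 s after thallium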
CHT allo act – CHT positive allosteric modulators, primary screen, cell-based, membrane potential dye, choline EC20; High affinity choline transporter 1 (Homo sapiens), Q9GZV3; B-score at 10 µM; 310,000 tested, 0.49% active; CHT-expressing cells; active compounds read high; LV-AA mutant CHT in HEK293 cells; AID 488977, 2010;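 active = initial fluorescence not abnormally high and integrated response B-score, plate-corrected, over 3 SD above library mean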
KCC2 sec1 – KCC2 modulators in sodium-free buffer, confirmation, cell-based, HEK293 KCC2, thallium flux, secondary assay; FluoZin2 fluorescence; active compounds read high; shares compounds with Cl transport mod; normalised thallium flux (F/F0 slope) at 10 µM; 3,700 tested, 15% active;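 active = thallium flux slope above the same plate's solvent-only control mean plus 3 SD; inconclusive = the two replicate wells disagree; inactive = no significant difference from solvent-only control wells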
KCC2 bumet counter – thallium flux persisting under bumetanide in KCC2 cells, confirmation, counter-screen for KCC2 modulator project, cell-based, HEK293 KCC2, FluoZin2, secondary assay 3; 3,700 tested, 49% active; HEK293-KCC2 + bumetanide/ouabain; active compounds read high; shares compounds with Cl transport mod; normalized thallium flux at 10 µM;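 active = thallium entry rate above the same plate's blocked-transporter control wells by more than 3 SD; inconclusive = the two repeat wells disagree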;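 note: raw slope of fluorescence over initial fluorescence between 10 and 20 s after thallium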
KCC2 secondary2 – KCC2 modulators without ouabain present, confirmation, cell-based, HEK293 KCC2, thallium flux, FluoZin2, secondary assay 2; shares compounds with Cl transport mod; thallium flux FluoZin2 fluorescence; actives lie on both sides; F/F0 rise rate, 10–20 s post-thallium; normalized thallium flux at 10 µM; 3,700 tested, 23% active; AID 1715, 2009;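 active = thallium flux slope more than 3 SD above or below the plate's solvent-only control mean, mostly below; inconclusive = the two repeat wells disagreed; inactive = no significant shift from solvent-only controls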;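 note: raw slope with 0.1% DMSO as baseline and bumetanide as block control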
HEK counter1 – thallium flux modulation in parental HEK cells, confirmation, counter-screen for KCC2 modulator project, cell-based, counterscreen 1. shares compounds with Cl transport mod. HEK293 parental cells, thallium flux FluoZin2, ouabain; baseline-ratio fluorescence slope, 10–20 s after thallium. thallium flux rate (normalised fluorescence) at 10 µM. 3,700 tested, 46% active;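 active = thallium flux rate significantly above the same plate's solvent-only control wells, beyond their mean plus 3 SD; inconclusive = the two replicate wells gave conflicting results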
KCC2 retest ouab – KCC2 inhibitors and activators, ouabain retest, confirmation, HEK-KCC2 cells. 3,700 tested, 48% active. shares compounds with Cl transport mod. HEK293-KCC2, thallium flux FluoZin2 fluorescence; bidirectional: low = inhibitor, high = activator. raw Tl+ flux slope (below DMSO = inhibition, above = activation) at 10 µM;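 active = thallium flux slope beyond 3 SD from same-plate DMSO control mean in most replicates, usually higher, sometimes lower; inconclusive = repeat tests gave conflicting results; inactive = no significant difference from controls in most replicates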;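 note: slope of initial-normalized fluorescence between seconds 10 and 20 after thallium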
HEK293 Tl flux2 – native HEK Tl+ uptake effects, second counter-screen – HEK cells, counterscreen 2, counter-screen for KCC2 modulator project, confirmation. shares compounds with Cl transport mod. HEK293 parental, thallium flux FluoZin-2 fluorescence slope. thallium flux slope at 10 µM. 3,700 tested, 33% active. AID 1718, 2009;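 active = thallium flux slope above the same plate's solvent-control mean plus 3 SD in both duplicate wells; inconclusive = duplicate wells that disagreed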;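 note: run without ouabain in cells lacking the KCC2 cotransporter; slope of fluorescence scaled to its starting value between 10 and 20 s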
* marks the source's active call; other numbers are inactive results; i = inactive; ? = inconclusive; / = no result given. Hits are enriched below; roughly 2.6% of the tested compounds scored in any of these assays.

SMILES	Rad51 HR inh	CHT block	Cl transport mod	CHT allo act	KCC2 sec1	KCC2 bumet counter	KCC2 secondary2	HEK counter1	KCC2 retest ouab	HEK293 Tl flux2
O=C(CN1C(=O)S/C(=C\C=C\c2ccccc2)C1=O)Nc1ccccc1C(=O)O	12	i	-5.9*	i	0.0072	0.0067	?	?	0.014*	0.01
C=CCn1c(-c2ccco2)n[nH]c1=S	-1	i	/	i	0.0091	0.0066	0.036	0.0085	0.019	0.011
CC1CCC(C(=O)NNC(=O)c2cc(-c3ccco3)[nH]n2)CC1 (stereo not drawn)	7	i	-2.9*	i	0.0088	0.0063	0.029	?	?	0.0098
CC(C)C(NC(=O)OCc1ccccc1)C(=O)N1CCOCCOCCOCC1 (stereo not drawn)	-3	i	0.9	i	/	/	/	/	/	/
COc1ccccc1NC(=S)NC(=O)c1c(-c2ccccc2Cl)noc1C	-1	i	3.7*	i	0.012	0.028*	0.036	?	0.03*	?
CCc1ccc(-n2c(SCC(=O)c3ccc4c(c3)NC(=O)CO4)nc3ccccc3c2=O)cc1	4	i	2.9*	i	0.0094	0.012*	0.03	0.0086*	?	0.0094
O=C(Cc1cccs1)N1CCCC(c2nc3c(nnn3Cc3ccc(F)cc3)c(=O)[nH]2)C1 (stereo not drawn)	-1	i	/	i	/	/	/	/	/	/
CC1(C)CC(=O)C2=C(C1)N(Cc1ccccc1)C(=O)C2(NC(=O)C(C)(C)C)C(F)(F)F (stereo not drawn)	5	i	-0.11	i	/	/	/	/	/	/
c1csc(C2CCCN2c2nc3nonc3nc2NC2CC2)n1 (stereo not drawn)	-3	i	-1.3	i	/	/	/	/	/	/
COC(=O)[C@H](Cc1ccccc1)NC(=O)O[C@@H]1C(=O)c2cc(Br)ccc2O[C@H]1c1cccc(OC)c1	/	i	0.04	i	/	/	/	/	/	/
CCOC(=O)NC(=O)CSc1ccc(C)cc1C	4	i	2.9*	i	0.0093	0.0063	0.033	?	0.017	0.011
O=C(NCc1cccnc1)C1c2ccccc2C(=O)N1C1CCCCCC1 (stereo not drawn)	/	i	-4.5*	i	0.0099	0.0071	0.034	0.0088	0.023	?
O=C(CCCSc1nc2sc3c(c2c(=O)[nH]1)CCC3)NCCO	/	i	-4.2*	i	0.015	0.0047	0.028	0.0073	0.016	0.0098
O=C(CSc1nnc(Cc2ccccc2)o1)N1CCCc2ccccc21	2	i	-6.1*	i	0.0056	0.0038	0.021*	0.0068	0.012*	?
Cc1ccc(C(=O)CC(=O)c2ccccc2C)c(O)c1	/	i	/	i	/	/	/	/	/	/
Cn1c(/N=C/c2ccc3c(c2)OCO3)nc2ccccc21	3	i	-3.1*	i	0.0075	0.0044	?	0.0073	0.017*	0.01
CCOc1ccc(NC(=O)CN2CC(c3ccccc3)CC2=O)cc1 (stereo not drawn)	1	i	-2.8*	i	0.01	0.0067	0.031	0.0077	0.074	0.011
O=C(O)c1ccc(-n2nc(C(F)(F)F)cc2-c2cccs2)cc1	/	i	/	i	/	/	/	/	/	/
CCOc1ccc2c(c1)c(N=NC(N)=S)c(O)n2C	8	i	8.2*	i	?	0.035*	0.039	0.015*	0.027	0.012*
O=C(N/N=C/c1ccccn1)c1cc(-c2ccc(Br)cc2)nc2ccccc12	2	i	9.4*	i	0.011	0.025*	0.035	?	?	?
O=C(Nc1sc2c(c1C(=O)O)CCCC2)c1cccc(Cl)c1	/	i	/	i	/	/	/	/	/	/
COC(=O)C1CCN(Cc2cn(-c3ccccc3)nc2-c2ccc3c(c2)OCO3)CC1	-6	i	-5.8*	i	0.0099	0.0058	0.033	0.008	0.022	0.01
Cc1ccc(C)c(NC(=S)NNC(=O)c2sccc2C)c1	-1	i	4.1*	i	0.011	0.026*	0.038	?	0.031*	0.011
N#C/C(=C\c1ccc(O)c(O)c1)C(=O)NCCCc1ccccc1	0	i	-1.1	i	0.0081	0.0048	0.03	0.0078	?	0.012
Cc1cc(C(=O)N/N=C\c2cc(C(C)(C)C)ccc2O)n[nH]1	/	i	/	i	/	/	/	/	/	/
SMILES	Rad51 HR inh	CHT block	Cl transport mod	CHT allo act	KCC2 sec1	KCC2 bumet counter	KCC2 secondary2	HEK counter1	KCC2 retest ouab	HEK293 Tl flux2
COc1ccc(C(NC(=O)C(C)C)c2c(O)ccc3ccccc23)cc1OC (stereo not drawn)	-12	i	0.99	i	/	/	/	/	/	/
Cn1nc(-c2ccc(N3CCOCC3)c(NS(=O)(=O)c3ccc(Cl)cc3)c2)c2ccccc2c1=O	-1	i	5.8*	i	0.0097	0.0059	0.032	0.0083	0.019	0.011
CCCCCCN1C(=O)C(O)=C(C(C)=O)C1c1ccc(Cl)cc1 (stereo not drawn)	-11	i	-3.3*	i	0.0093	?	0.03	0.0082	0.014*	0.011
CCOc1ccc(-c2nc(CSCC(=O)N3CCN(C(=O)c4ccco4)CC3)c(C)o2)cc1	-3	i	/	i	/	/	/	/	/	/
Cc1cnc(NC(=O)Cc2ccc(C)c(C)c2)s1	/	i	/	i	/	/	/	/	/	/
CC1CCN(c2ccccc2NC(=O)c2ccc(C#N)cc2F)CC1	7	i	0.083	i	/	/	/	/	/	/
COc1ccc(NC(=O)CCCCCN2C(=O)CCC2=O)cc1Cl	4	i	/	i	0.0091	?	0.034	0.0085	0.023	0.011
CC1CCCCN1C(=S)NC(=O)c1cccs1 (stereo not drawn)	16	i	36*	i	0.022*	0.057*	0.039	0.034*	0.05*	0.016*

Assay outcomes: PubChem, several laboratories
